Source: article PMC12650307 (RSC Advances, 2025)

Key:
CDK2 = CDK2 (Homo sapiens, UniProt P24941); test: In vitro CDK2 enzyme inhibition; assay type: biochemical
MCF-7 cells [1] = test: MTT cytotoxicity assay, MCF-7; assay type: cell-based; details: Homo sapiens, MCF7, 48 h, read-out: IC50 MCF-7
HepG2 cells = test: MTT cytotoxicity assay, HepG2; assay type: cell-based; details: Homo sapiens, HepG2, 48 h, read-out: IC50 HepG2
Bcl-2 = Bcl-2 level by ELISA in treated MCF-7 cells; assay type: cell-based, human
MCF-7 cells [2] = test: Annexin V-FITC/PI apoptosis assay; assay type: cell-based, human; details: MCF-7, 48 h at IC50
In short: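 Treated MCF-7 cells for 48 h, then trypsinized and washed in PBS. Stained with annexin V-FITC plus propidium iodide at room temperature in the dark, per kit instructions, then read on a FACScan flow cytometer. Quadrants: upper left necrotic, upper right late apoptotic, lower right early apoptotic, lower left living. Untreated MCF-7 served as control.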

MCF-7 cells [3] = test: Cell cycle analysis; assay type: cell-based, human
In short: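 MCF-7 cells were exposed for 48 h, harvested by trypsinization and washed twice in PBS. Fixed in ice-cold 60% (w/w) ethanol at 4 °C for 12 h, then rewashed in PBS. Stained 30 min in buffer with RNase and propidium iodide. Flow cytometry gave the % of cells in G1, S and G2, with untreated MCF-7 as control.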

Bax = Bax level by ELISA in treated MCF-7 cells; assay type: cell-based, human

Row | Structure (SMILES) | IC50 (CDK2) | IC50 (MCF-7 cells [1]) | IC50 (HepG2 cells) | further results
1 | Nc1nn(-c2ccccn2)c(N)c1N=Nc1ccc(S(=O)(=O)O)cc1 [Compound 4, 4-((3,5-Diamino-1-(2-pyridinyl)-1H-pyrazol-4-yl)diazenyl)benzenesulfonic acid] | 750 ± 50 nM | 48.7 ± 2.8 µM | 53.8 ± 3.2 µM | 
2 | Nc1nn(-c2ccccn2)c(N)c1N=Nc1ccc(C(=O)O)c(O)c1 [Compound 5, 4-((3,5-Diamino-1-(2-pyridinyl)-1H-pyrazol-4-yl)diazenyl)-2-hydroxybenzoic acid] | 560 ± 30 nM | 8.03 ± 0.6 µM | 13.1 ± 1.1 µM | decrease of anti-apoptotic Bcl-2 level in comparison with control (Bcl-2): 3 fold; Bcl-2 (Bcl-2; control 5.31 ± 0.5): 1.72 ± 0.08 ng/mL; Bcl-2 FLD (Bcl-2; relative to control = 1): 0.3; CDK2 inhibitory activity relative to roscovitine (CDK2): 2 fold; Late apoptosis (MCF-7 cells [2]; control 0.04): 8.10%; Necrosis (MCF-7 cells [2]; control 0.18): 0.02%; Early apoptosis (MCF-7 cells [2]; control 0.43): 71.1%; Total (apoptosis/necrosis) (MCF-7 cells [2]; control 0.65): 79.22; fold increase in S phase in comparison to control (MCF-7 cells [3]; MCF-7): 1.2 fold; % S (MCF-7 cells [3]; MCF-7, 48 h at its IC50, control 35.52): 41.02%; % G1 (MCF-7 cells [3]; MCF-7, 48 h at its IC50, control 38.02): 11.98%; Bax/Bcl-2 ratio in comparison with control (Bax): approximately 20 fold; Bax (Bax; control 57.22 ± 0.9): 369.15 ± 0.7 pg/mL; Bax FLD (Bax; relative to control = 1): 6.45 fold
3 | NC(N)=NS(=O)(=O)c1ccc(N=Nc2c(N)nn(-c3ccccn3)c2N)cc1 [Compound 6, 4-((3,5-Diamino-1-(2-pyridinyl)-1H-pyrazol-4-yl)diazenyl)-N-(diaminomethylene)benzenesulfonamide] | 460 ± 20 nM | 26.1 ± 1.7 µM | 22.8 ± 1.5 µM | CDK2 inhibitory activity relative to roscovitine (CDK2): 2 fold
4 | Nc1nn(-c2ccccn2)c(N)c1N=Nc1ccc(N=Nc2ccccc2)cc1 [Compound 7, 4-((4-(Phenyldiazenyl)phenyl)diazenyl)-1-(2-pyridinyl)-1H-pyrazole-3,5-diamine] | 770 ± 50 nM | 35.1 ± 2.2 µM | 67.1 ± 3.5 µM | 
5 | Nc1nn(-c2ccccn2)c(N)c1N=Nc1cc(Cl)c(Cl)cc1Cl [Compound 8, 1-(2-Pyridinyl)-4-((2,4,5-trichlorophenyl)diazenyl)-1H-pyrazole-3,5-diamine] | 1460 ± 500 nM |  |  | 
6 | Nc1nn(-c2ccccn2)c(N)c1N=Nc1nccs1 [Compound 12, 1-(Pyridin-2-yl)-4-(thiazol-2-yldiazenyl)-1H-pyrazole-3,5-diamine] | 1240 ± 850 nM |  |  | 
7 | COc1cccc2c1C(=O)c1c(O)c3c(c(O)c1C2=O)C[C@@](O)(C(=O)CO)C[C@@H]3O[C@H]1C[C@H](N)[C@H](O)[C@H](C)O1 [DOX, doxorubicin, reference compound] |  |  | 4.5 ± 0.2 µM | 

More lines, main results first:

Row | IC50 (CDK2) | Structure (SMILES) | IC50 (MCF-7 cells [1]) | IC50 (HepG2 cells) | further results
8 | 1050 ± 200 nM | Cc1cccc(N=Nc2c(N)nn(-c3ccccn3)c2N)c1 [Compound 2, 1-(2-Pyridinyl)-4-(3-tolyldiazenyl)-1H-pyrazole-3,5-diamine] |  |  | 
9 | 1200 ± 150 nM | CC(=O)c1ccc(N=Nc2c(N)nn(-c3ccccn3)c2N)cc1 [Compound 3, 1-(4-((3,5-Diamino-1-(2-pyridinyl)-1H-pyrazol-4-yl)diazenyl)phenyl)ethan-1-one] |  |  | 
10 | 1500 ± 700 nM | Nc1nn(-c2ccccn2)c(N)c1N=Nc1cccc([N+](=O)[O-])c1 [Compound 9, 4-((3-Nitrophenyl)diazenyl)-1-(2-pyridinyl)-1H-pyrazole-3,5-diamine] |  |  | 
11 | 850 ± 50 nM | COc1ccc(N=Nc2c(N)nn(-c3ccccn3)c2N)cc1 [Compound 10, 4-((4-Methoxyphenyl)diazenyl)-1-(2-pyridinyl)-1H-pyrazole-3,5-diamine] | 15.4 ± 1.2 µM | 41.6 ± 2.4 µM | 
12 | 450 ± 20 nM | Nc1nn(-c2ccccn2)c(N)c1N=Nc1ccccc1Cl [Compound 11, 4-((2-Chlorophenyl)diazenyl)-1-(2-pyridinyl)-1H-pyrazole-3,5-diamine] | 61.8 ± 3.4 µM | 74.2 ± 3.8 µM | CDK2 inhibitory activity relative to roscovitine (CDK2): 2 fold
